Measured values collected from several papers.
Lines come from different studies, so protocols differ.
Target: Serine/threonine-protein kinase WNK2 (WNK2, Homo sapiens, UniProt Q9Y3S1)

| Structure (SMILES) | test | conditions | remaining binding |
| --- | --- | --- | --- |
| COc1cnc(Nc2cccc(S(N)(=O)=O)c2)nc1N1CCN(c2ccccc2)C(=O)C1 | binding, competition with immobilised ligand | 1 µM | 100% |
| Cc1cnn2ncc(-c3ccnc(N(C)C)n3)c2c1 | binding | 1 µM | 100% |
| CCC(=N\O)/C(C)=C/c1ccc(F)cc1 | cell-free assay, competition with immobilised ligand | 1 µM | 80% |
| COc1ccnn2ncc(-c3ccnc(N(C)C)n3)c12 | binding | 1 µM | 100% |
| Nc1ncc2c(n1)-c1c([nH]c3ccc(C#CC4CC4)cc13)CCCC2 | binding, competition with immobilised ligand | 1 µM | 100% |
| O=C(NCCCN1CCOCC1)c1ccc(Nc2ncc(Cl)c(-c3ccc(Cl)s3)n2)cc1 | binding, competition with immobilised ligand | 1 µM | 92% |
| CN(C)c1nccc(-c2cnc3ncccn23)n1 | binding | 1 µM | 94% |
| c1cncc(-c2cccc(Nc3nccc(NC4CCCCC4)n3)c2)c1 | binding, competition with immobilised ligand | 10 µM | 100% |
| CNCc1ccccc1-c1csc([C@H](C)Nc2nc(C)nc3cc(OC)c(OC)cc23)c1 | cell-free assay, competition with immobilised ligand | 1 µM | 99% |
| COc1ncc2cc3ccccc3nc2c1C#N | cell-free assay, competition with immobilised ligand | 5 µM | 100% |
| FC(F)(F)Oc1cccc(-c2cnc3ccc(-c4ccncc4)nn23)c1 | binding, competition with immobilised ligand | 5 µM | 86% |
| N[C@@H]1CCN(c2nccc(-c3cnn4ncccc34)n2)C1 | binding | 1 µM | 95% |
| CC1=C(C#N)[C@@H](c2ccc3[nH]nc(C)c3c2)C(C#N)=C(c2ccc(Cl)cc2)N1 | cell-free assay, competition with immobilised ligand | 1 µM | 100% |
| O=C(Nc1c[nH]nc1C(=O)NC1CCNCC1)c1cc(F)cc(F)c1 | binding, competition with immobilised ligand | 1 µM | 100% |
| CNC(=O)Nc1ccc2c(c1)CC[C@@]21OC(=O)N(CC(=O)N(Cc2ccc(F)cc2)[C@@H](C)C(F)(F)F)C1=O | cell-free assay, competition with immobilised ligand | 1 µM | 100% |
| C[C@@H]1CCN(c2nccc(-c3cnn4ncccc34)n2)C1 | binding | 1 µM | 100% |
| COc1ccc2c(c1)O[C@@H](c1ccc(OC)c(OC)c1)C[C@H]2NC(=O)C1(c2ccc3c(c2)OC(F)(F)O3)CC1 | cell-free assay, competition with immobilised ligand | 1 µM | 84% |
| O=C(c1ccc(Nc2ncc(Cl)c(-c3cc4ccccc4s3)n2)cc1)N1CCC(N2CCCC2)CC1 | binding, competition with immobilised ligand | 1 µM | 83% |
| CCc1ccccc1C(=O)Nc1n[nH]c2c(C)c(F)c(C3C(C#N)=C(C)N(C)C(C)=C3C#N)cc12 | cell-free assay, competition with immobilised ligand | 1 µM | 100% |
| CC1CCCN1c1nccc(-c2cnn3ncccc23)n1 (stereo not drawn) | binding | 1 µM | 100% |
| O=C(c1ccc(Nc2ncc(Cl)c(-c3ccc(Cl)s3)n2)cc1)N1CCC(N2CCCC2)CC1 | binding, competition with immobilised ligand | 1 µM | 88% |
